Experimental data: ChEMBL document CHEMBL1131195, “Antileishmanial chalcones: statistical design, synthesis, and three-dimensional quantitative structure-activity relationship analysis” (J Med Chem, 1998); call rule not given here

How the values were obtained:
[1] = Inhibitory activity against phytohemagglutininin A-induced proliferation of human lymphocytes; format: functional
Outline: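 Human lymphocytes stimulated with phytohemagglutinin A were incubated in vitro with increasing concentrations of each chalcone, and inhibition of their proliferation was measured.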

Leishmania donovani [2] = test: Tested in vitro for anti-leishmanial activity against Leishmania donovani; format: functional, organism-based
Outline: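 In vitro assay using Leishmania donovani promastigotes incubated with increasing chalcone concentrations, with inhibition of parasite proliferation as the read-out.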

[3] = Inhibitory activity against phytohemagglutininin A-induced proliferation of human lymphocytes; Not tested due to low solubility; format: functional
Leishmania donovani [4] = test: Tested in vitro for anti-leishmanial activity against Leishmania. donovani; Not tested due to low solubility; format: functional, organism-based

## COc1ccc(C(=O)/C=C/c2ccc(Cl)cc2Cl)c(OC)c1OC
[1]
  IC50: 7.8 µM
Leishmania donovani [2]
  IC50: 6.3 µM

## COc1ccc(C(=O)/C=C/c2ccc(F)cc2F)c(OC)c1
[1]
  IC50: 12 µM
Leishmania donovani [2]
  IC50: 27 µM

## CN(C)c1ccc(/C=C/C(=O)c2ccc(O)cc2)cc1
[1]
  IC50: 130 µM
Leishmania donovani [2]
  IC50: 79 µM

## CCCCOc1ccc(C(=O)/C=C/c2ccc(OC)cc2OC)cc1
[3]
  IC50: Not Active
Leishmania donovani [2]
  IC50: 95 µM

## C=CCOc1ccc(C(=O)/C=C/c2cccc(OC)c2OC)cc1
[1]
  IC50: 96 µM
Leishmania donovani [2]
  IC50: 49 µM

## O=C(/C=C/c1ccc(Oc2ccccc2)cc1)c1ccc(C2CCCCC2)cc1
Leishmania donovani [4]
  IC50: Not Active
[3]
  IC50: Not Active

## COc1cc(/C=C/C(=O)c2ccc([N+](=O)[O-])cc2)cc(OC)c1
[1]
  IC50: 20 µM
Leishmania donovani [2]
  IC50: 16 µM

## CCCCOc1ccccc1C(=O)/C=C/c1cc(OC)cc(OC)c1
[1]
  IC50: 13 µM
Leishmania donovani [2]
  IC50: 7.2 µM

## C=CCOc1ccc(C(=O)/C=C/c2c(OC)cccc2OC)cc1
[1]
  IC50: 96 µM
Leishmania donovani [2]
  IC50: 81 µM

## COc1cccc(/C=C/C(=O)c2ccc(O)cc2)c1OC
[1]
  IC50: 70 µM
Leishmania donovani [2]
  IC50: 89 µM

## COc1ccc(C(=O)/C=C/c2ccccc2[N+](=O)[O-])c(OC)c1OC
[1]
  IC50: 7 µM
Leishmania donovani [2]
  IC50: 5.9 µM

## COc1cccc(OC)c1/C=C/C(=O)c1ccc(O)cc1
[1]
  IC50: 60 µM
Leishmania donovani [2]
  IC50: 82 µM

## CN(C)c1ccc(/C=C/C(=O)c2ccc(N(C)C)cc2)cc1
[3]
  IC50: Not Active
Leishmania donovani [2]
  IC50: 30 µM

## CN(C)c1ccc(/C=C/C(=O)c2ccc([N+](=O)[O-])cc2)cc1
Leishmania donovani [4]
  IC50: Not Active
[3]
  IC50: Not Active

## COc1ccc(/C=C/C(=O)c2ccc(F)cc2F)c(OC)c1
[1]
  IC50: 74 µM
Leishmania donovani [2]
  IC50: 26 µM

## COc1ccc(/C=C/C(=O)c2ccccc2O)c(OC)c1
[1]
  IC50: 144 µM
Leishmania donovani [2]
  IC50: 35 µM

## COc1cc(O)ccc1/C=C/C(=O)c1ccc(N(C)C)cc1
[1]
  IC50: 111 µM
Leishmania donovani [2]
  IC50: 49 µM

## COc1cc(/C=C/C(=O)c2ccccc2O)cc(OC)c1
[1]
  IC50: 8.1 µM
Leishmania donovani [2]
  IC50: 3.8 µM

## COc1cc(/C=C/C(=O)c2ccc(O)cc2)cc(OC)c1
[1]
  IC50: 14 µM
Leishmania donovani [2]
  IC50: 12 µM

## COc1cc(/C=C/C(=O)c2ccccc2F)cc(OC)c1
[1]
  IC50: 6 µM
Leishmania donovani [2]
  IC50: 3.5 µM

## COc1ccc(OC)c(C(=O)/C=C/c2ccc(Cl)cc2Cl)c1
[1]
  IC50: 5.7 µM
Leishmania donovani [2]
  IC50: 7.8 µM

## COc1cc(/C=C/C(=O)c2cccc(O)c2)cc(OC)c1
[1]
  IC50: 3.2 µM
Leishmania donovani [2]
  IC50: 3.7 µM

## COc1ccc(/C=C/C(=O)c2ccccc2Br)c(OC)c1
[1]
  IC50: 35 µM
Leishmania donovani [2]
  IC50: 14 µM

## COc1cc(OC)c(OC)cc1/C=C/C(=O)c1ccc(O)cc1
[1]
  IC50: 28 µM
Leishmania donovani [2]
  IC50: 16 µM

## CCCCCCOc1ccc(C(=O)/C=C/c2ccc(OC)cc2OC)cc1
[3]
  IC50: Not Active
Leishmania donovani [2]
  IC50: 136 µM

## COc1ccc(/C=C/C(=O)c2ccccc2)c(OC)c1
[1]
  IC50: 48 µM
Leishmania donovani [2]
  IC50: 15 µM

## C=CCOc1ccc(C(=O)/C=C/c2cc(OC)c(OC)c(OC)c2)cc1
[1]
  IC50: 30 µM
Leishmania donovani [2]
  IC50: 41 µM

## COc1ccc(/C=C/C(=O)c2cccc(Br)c2)c(OC)c1
[1]
  IC50: 37 µM
Leishmania donovani [2]
  IC50: 16 µM

## COc1ccc(/C=C/C(=O)c2ccccc2OC)c(OC)c1
[1]
  IC50: 26 µM
Leishmania donovani [2]
  IC50: 16 µM

## CCCCOc1ccc(C(=O)/C=C/c2c(OC)cccc2OC)cc1
Leishmania donovani [2]
  IC50: 104 µM

## CCCCOc1cccc(C(=O)/C=C/c2ccc(OC)cc2OC)c1
[1]
  IC50: 65 µM
Leishmania donovani [2]
  IC50: 20 µM

## COc1ccc(C(=O)/C=C/c2ccc(F)c(F)c2)c(OC)c1
[1]
  IC50: 5.3 µM
Leishmania donovani [2]
  IC50: 16 µM

## COc1cccc(C(=O)/C=C/c2ccc(OC)cc2OC)c1
[1]
  IC50: 42 µM
Leishmania donovani [2]
  IC50: 18 µM

## CCCCOc1ccccc1/C=C/C(=O)c1ccc(OC)c(OC)c1OC
[1]
  IC50: 52 µM
Leishmania donovani [2]
  IC50: 26 µM

## O=C(/C=C/c1ccc([N+](=O)[O-])cc1)c1ccc([N+](=O)[O-])cc1
[1]
  IC50: 51 µM
Leishmania donovani [2]
  IC50: 26 µM

## COc1ccc(C(=O)/C=C/c2cccc(Oc3ccccc3)c2)c(OC)c1OC
[1]
  IC50: 17 µM
Leishmania donovani [2]
  IC50: 8.7 µM

## CN(C)c1ccc(C(=O)/C=C/c2ccc([N+](=O)[O-])cc2)cc1
Leishmania donovani [4]
  IC50: Not Active
[3]
  IC50: Not Active

## COc1ccc(C(=O)/C=C/c2ccc([N+](C)(C)C)cc2)c(OC)c1OC
[1]
  IC50: 35 µM
Leishmania donovani [2]
  IC50: 21 µM

## COc1ccc(C(=O)/C=C/c2cccc(N(C)C)c2)c(OC)c1OC
[1]
  IC50: 26 µM
Leishmania donovani [2]
  IC50: 20 µM

## O=C(/C=C/c1ccccc1)c1ccc(F)cc1
[1]
  IC50: 23 µM
Leishmania donovani [2]
  IC50: 15 µM

## COc1ccc(C(=O)/C=C/c2ccccc2O)c(OC)c1OC
[1]
  IC50: 9 µM
Leishmania donovani [2]
  IC50: 9.3 µM

## O=C(/C=C/c1ccc(Oc2ccccc2)cc1)c1ccc(F)cc1
[1]
  IC50: 33 µM
Leishmania donovani [2]
  IC50: 42 µM

## COc1ccc(/C=C/C(=O)c2cccc([N+](=O)[O-])c2)c(OC)c1
[1]
  IC50: 18 µM
Leishmania donovani [2]
  IC50: 8.6 µM

## COc1cc(OC)c(/C=C/C(=O)c2ccc(O)cc2)c(OC)c1
[1]
  IC50: 44 µM
Leishmania donovani [2]
  IC50: 106 µM

## COc1ccc(C(=O)/C=C/c2ccc(C#N)cc2)c(OC)c1OC
[1]
  IC50: 5.4 µM
Leishmania donovani [2]
  IC50: 8.6 µM

## CCCCCCc1cc(/C=C/C(=O)c2ccc(O)cc2)c(OC)cc1O
[1]
  IC50: 46 µM
Leishmania donovani [2]
  IC50: 9.7 µM

## COc1cc(/C=C/C(=O)c2ccccc2[N+](=O)[O-])cc(OC)c1
[1]
  IC50: 3.7 µM
Leishmania donovani [2]
  IC50: 3.4 µM

## CCCCOc1ccc(C(=O)/C=C/c2cc(OC)cc(OC)c2)cc1
[1]
  IC50: 52 µM
Leishmania donovani [2]
  IC50: 35 µM

## COc1cc(/C=C/C(=O)c2cccc(F)c2)cc(OC)c1
[1]
  IC50: 9.2 µM
Leishmania donovani [2]
  IC50: 5.5 µM

## COc1cc(/C=C/C(=O)c2ccc(N(C)C)cc2)cc(OC)c1
Leishmania donovani [4]
  IC50: Not Active
[3]
  IC50: Not Active

## C=CCOc1ccc(C(=O)/C=C/c2ccc(OC)c(OC)c2)cc1
[1]
  IC50: 51 µM
Leishmania donovani [2]
  IC50: 60 µM

## C=CCOc1ccc(C(=O)/C=C/c2cc(OC)ccc2OC)cc1
[1]
  IC50: 55 µM
Leishmania donovani [2]
  IC50: 73 µM

## CCCCCCOc1ccc(C(=O)/C=C/c2ccccc2)cc1
[1]
  IC50: 99 µM
Leishmania donovani [2]
  IC50: 62 µM

## CCCc1cc(/C=C/C(=O)c2ccc(O)cc2)c(OC)cc1O
[1]
  IC50: 41 µM
Leishmania donovani [2]
  IC50: 26 µM

## COc1cc(/C=C/C(=O)c2ccc(OC)c(OC)c2OC)cc(OC)c1
[1]
  IC50: 8.7 µM
Leishmania donovani [2]
  IC50: 8.3 µM

## C=CCOc1ccc(C(=O)/C=C/c2cc(OC)c(CCCCCC)c(OC)c2)cc1
[1]
  IC50: 15 µM
Leishmania donovani [2]
  IC50: 19 µM

## O=C(/C=C/c1ccc(F)cc1)c1ccc(C2CCCCC2)cc1
[1]
  IC50: 74 µM
Leishmania donovani [2]
  IC50: 27 µM

## COc1ccc(C(=O)/C=C/c2cccc(F)c2)c(OC)c1OC
[1]
  IC50: 6.4 µM
Leishmania donovani [2]
  IC50: 9.7 µM

## COc1cc(/C=C/C(=O)c2ccc(C3CCCCC3)cc2)cc(OC)c1
[1]
  IC50: 39 µM
Leishmania donovani [2]
  IC50: 31 µM

## COc1ccc(C(=O)/C=C/c2cccc([N+](=O)[O-])c2)c(OC)c1OC
[1]
  IC50: 36 µM
Leishmania donovani [2]
  IC50: 17 µM

## C=CCOc1ccc(C(=O)/C=C/c2cc(OC)c(CCCC)c(OC)c2)cc1
[3]
  IC50: Not Active
Leishmania donovani [2]
  IC50: 90 µM

## COc1c(/C=C/C(=O)c2ccc(O)cc2)ccc(O)c1C
[1]
  IC50: 27 µM
Leishmania donovani [2]
  IC50: 22 µM

## C=CCOc1ccc(C(=O)/C=C/c2cc(OCC=C)ccc2OCC=C)cc1
[1]
  IC50: 61 µM
Leishmania donovani [2]
  IC50: 38 µM

## COc1cc(/C=C/C(=O)c2ccccc2N(C)C)cc(OC)c1
[1]
  IC50: 5.7 µM
Leishmania donovani [2]
  IC50: 7.3 µM

## COc1cc(O)cc(C)c1/C=C/C(=O)c1ccc(O)cc1
[1]
  IC50: 53 µM
Leishmania donovani [2]
  IC50: 39 µM

## O=C(/C=C/c1ccc(F)cc1)c1ccc(F)cc1
[1]
  IC50: 22 µM
Leishmania donovani [2]
  IC50: 15 µM

## COc1ccc(OC)c(/C=C/C(=O)c2ccc(O)cc2)c1
[1]
  IC50: 22 µM
Leishmania donovani [2]
  IC50: 23 µM

## C=CCOc1ccc(C(=O)/C=C/c2cc(OC)cc(OC)c2)cc1
[1]
  IC50: 25 µM
Leishmania donovani [2]
  IC50: 27 µM

## COc1ccc(/C=C/C(=O)c2ccc(O)cc2)c(OC)c1
[1]
  IC50: 71 µM
Leishmania donovani [2]
  IC50: 48 µM

## COc1cc(/C=C/C(=O)c2cccc(N(C)C)c2)cc(OC)c1
[1]
  IC50: 5 µM
Leishmania donovani [2]
  IC50: 5.8 µM

## C=CCOc1ccccc1C(=O)/C=C/c1ccc(OC)cc1OC
[3]
  IC50: Not Active
Leishmania donovani [2]
  IC50: 5 µM

## COc1ccc(C(=O)/C=C/c2ccccc2F)c(OC)c1OC
[1]
  IC50: 11 µM
Leishmania donovani [2]
  IC50: 15 µM

## O=C(/C=C/c1ccccc1)c1ccc(O)cc1 [4'-HYDROXYCHALCONE]
[1]
  IC50: 28 µM
Leishmania donovani [2]
  IC50: 16 µM

## O=C(/C=C/c1ccc(O)cc1)c1ccc(O)cc1 [4,4'-DIHYDROXYCHALCONE]
[1]
  IC50: 59 µM
Leishmania donovani [2]
  IC50: 83 µM

## COc1ccc(/C=C/C(=O)c2ccc(OC)cc2)cc1 [4,4'-DIMETHOXYCHALCONE]
[1]
  IC50: 112 µM
Leishmania donovani [2]
  IC50: 106 µM

## O=C(/C=C/c1ccc(O)c(O)c1)c1ccc(O)cc1O [BUTEIN]
[1]
  IC50: 16 µM
Leishmania donovani [2]
  IC50: 66 µM

## O=C(/C=C/c1ccccc1)c1ccccc1 [CHALCONE]
[1]
  IC50: 21 µM
Leishmania donovani [2]
  IC50: 20 µM

## COc1cc(O)ccc1/C=C/C(=O)c1ccc(O)cc1 [ECHINATIN]
[1]
  IC50: 94 µM
Leishmania donovani [2]
  IC50: 68 µM

## COc1cc(/C=C/C(=O)c2ccc(O)cc2O)ccc1O [HOMOBUTEIN]
[1]
  IC50: 31 µM
Leishmania donovani [2]
  IC50: 16 µM

## C=CC(C)(C)c1cc(/C=C/C(=O)c2ccc(O)cc2)c(OC)cc1O [LICOAGROCHACONE A]
[1]
  IC50: 48 µM
Leishmania donovani [2]
  IC50: 13 µM
